{"data": "Results collected from several papers", "target": "Protein kinase C eta type (PRKCH, Homo sapiens, UniProt P24723)", "note": "Compare with care: the assays were run in different laboratories."}
{"Compound": "F[C@@H]1CCN(c2nccc(-c3cnn4ncccc34)n2)C1", "test": "binding", "setting": "1 µM", "remaining binding": "100%"}
{"Compound": "C[C@H](c1ccnc(Nc2nc3ccc(-c4cc(N(C)C)ncn4)cc3[nH]2)c1)N1CCN(C(=O)CC(F)(F)F)CC1", "test": "cell-free assay, competition with immobilised ligand", "setting": "0.1 µM", "remaining binding": "84%"}
{"Compound": "CN(C)c1nccc(-c2cnc3ncccn23)n1", "test": "binding", "setting": "1 µM", "remaining binding": "100%"}
{"Compound": "COc1cnc(Nc2cccc(S(N)(=O)=O)c2)nc1N1CCN(c2ccccc2)C(=O)C1", "test": "binding, competition with immobilised ligand", "setting": "1 µM", "remaining binding": "95%"}
{"Compound": "c1cnn2ncc(-c3ccnc(N4CCC45COC5)n3)c2c1", "test": "binding", "setting": "1 µM", "remaining binding": "88%"}
{"Compound": "CC(=O)Nc1c(C(C)=O)c(=O)n(C)c2nc(-c3ccc(Cl)cc3Cl)c(-c3ccc(Cl)cc3)cc12", "test": "cell-free assay, competition with immobilised ligand", "setting": "1 µM", "remaining binding": "100%"}
{"Compound": "CN(CCCC(F)(F)F)c1nccc(-c2cnn3ncccc23)n1", "test": "binding", "setting": "1 µM", "remaining binding": "89%"}
{"Compound": "O=C(Nc1c[nH]nc1C(=O)NC1CCNCC1)c1cc(F)cc(F)c1", "test": "binding, competition with immobilised ligand", "setting": "1 µM", "remaining binding": "73%"}
{"Compound": "Cn1nc(C(=O)NCc2ccc(C(=O)O)cc2)cc1-c1ccc2[nH]ccc2c1", "test": "cell-free assay, competition with immobilised ligand", "setting": "0.1 µM", "remaining binding": "84%"}
{"Compound": "Cc1cnc(Nc2ccc(C(=O)N3CCC(N4CCCC4)CC3)cc2)nc1-c1cc2ccccc2s1", "test": "binding, competition with immobilised ligand", "setting": "1 µM", "remaining binding": "15%"}
{"Compound": "c1cncc(-c2cccc(Nc3nccc(NC4CCCCC4)n3)c2)c1", "test": "binding, competition with immobilised ligand", "setting": "10 µM", "remaining binding": "73%"}
{"Compound": "N[C@H]1CCN(c2nccc(-c3cnn4ncccc34)n2)C1", "test": "binding", "setting": "1 µM", "remaining binding": "88%"}
{"Compound": "COc1ncc2cc3ccccc3nc2c1C#N", "test": "cell-free assay, competition with immobilised ligand", "setting": "5 µM", "remaining binding": "90%"}
{"Compound": "CN(c1nccc(-c2cnn3ncccc23)n1)C1CC1", "test": "binding", "setting": "1 µM", "remaining binding": "100%"}
{"Compound": "CNC(=O)Nc1ccc2c(c1)CC[C@@]21OC(=O)N(CC(=O)N(Cc2ccc(F)cc2)[C@@H](C)C(F)(F)F)C1=O", "test": "cell-free assay, competition with immobilised ligand", "setting": "1 µM", "remaining binding": "93%"}
{"Compound": "CNC(=O)[C@@H]1CC[C@@H](n2c(-c3ccc4cnccc4c3)nc3ccc(C(=O)NCc4cccc(C(N)=O)c4)cc32)C1", "test": "binding, competition with immobilised ligand", "setting": "1 µM", "remaining binding": "100%"}
{"Compound": "COc1ccc2c(c1)O[C@@H](c1ccc(OC)c(OC)c1)C[C@H]2NC(=O)C1(c2ccc3c(c2)OC(F)(F)O3)CC1", "test": "cell-free assay, competition with immobilised ligand", "setting": "1 µM", "remaining binding": "96%"}
{"Compound": "O=C(c1ccc(Nc2ncc(Cl)c(-c3ccc(Cl)s3)n2)cc1)N1CCC(N2CCCC2)CC1", "test": "binding, competition with immobilised ligand", "setting": "1 µM", "remaining binding": "46%"}
{"Compound": "CCCOc1ccc([C@@H]2[C@@H](C(=O)O)[C@H](c3ccc4c(c3)OCO4)CN2CC(=O)Nc2c(CC)cccc2CC)cc1", "test": "cell-free assay, competition with immobilised ligand", "setting": "1 µM", "remaining binding": "100%"}
{"Compound": "C[C@@H](c1ccc(-n2cnc3c(N)ncnc32)cc1)N1CCc2nn(C)c(Cc3ccccc3)c2C1=O", "test": "binding, competition with immobilised ligand", "setting": "0.1 µM", "remaining binding": "100%"}
{"Compound": "CCCCN(CCCC)C(=O)CN1C[C@H](c2cc(OC)c3c(c2)OCO3)[C@@H](C(=O)O)[C@@H]1CC(C)(C)CCC", "test": "cell-free assay, competition with immobilised ligand", "setting": "1 µM", "remaining binding": "100%"}
{"Compound": "O=C(c1ccc(Nc2nccc(-c3cc4ccccc4s3)n2)cc1)N1CCC(N2CCCC2)CC1", "test": "binding, competition with immobilised ligand", "setting": "1 µM", "remaining binding": "74%"}
